Assay results as given in ChEMBL document CHEMBL4819106, “Aminopyrazole based CDK9 PROTAC sensitizes pancreatic cancer cells to venetoclax” (Bioorg Med Chem Lett, 2021).
Active and inactive are the calls of the source. No cut-off for these calls is given here.

Target: Protein cereblon/Cyclin-dependent kinase 9 (Homo sapiens, UniProt P50750+Q96SW2)
Assay: Protac activity at CDK9/CRBN in human HEK293 cells assessed as degradation of CDK9 at 0.01 to 10 uM incubated for 24 hrs by Western blot analysis
Format: cell-based
Conditions: dose 0.01-10 µM
In short: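 HEK293 cells were treated with increasing concentrations (0.01–10 μM) for 24 hr. Lysates were analysed by western blot for CDK9 degradation.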

Sequence of Protein cereblon/Cyclin-dependent kinase 9 (P50750 whole entry, looked up): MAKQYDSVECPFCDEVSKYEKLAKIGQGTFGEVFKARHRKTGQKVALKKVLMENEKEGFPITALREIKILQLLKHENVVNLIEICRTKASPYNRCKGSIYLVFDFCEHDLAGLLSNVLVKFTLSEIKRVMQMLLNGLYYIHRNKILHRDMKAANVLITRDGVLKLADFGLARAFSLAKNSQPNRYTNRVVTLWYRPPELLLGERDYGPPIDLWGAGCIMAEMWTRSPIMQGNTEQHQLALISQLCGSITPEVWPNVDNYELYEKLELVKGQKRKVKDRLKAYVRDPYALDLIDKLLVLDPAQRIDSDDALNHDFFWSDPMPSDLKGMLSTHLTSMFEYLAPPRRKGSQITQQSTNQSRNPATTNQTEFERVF
Sequence of Protein cereblon/Cyclin-dependent kinase 9 (Q96SW2 whole entry, looked up): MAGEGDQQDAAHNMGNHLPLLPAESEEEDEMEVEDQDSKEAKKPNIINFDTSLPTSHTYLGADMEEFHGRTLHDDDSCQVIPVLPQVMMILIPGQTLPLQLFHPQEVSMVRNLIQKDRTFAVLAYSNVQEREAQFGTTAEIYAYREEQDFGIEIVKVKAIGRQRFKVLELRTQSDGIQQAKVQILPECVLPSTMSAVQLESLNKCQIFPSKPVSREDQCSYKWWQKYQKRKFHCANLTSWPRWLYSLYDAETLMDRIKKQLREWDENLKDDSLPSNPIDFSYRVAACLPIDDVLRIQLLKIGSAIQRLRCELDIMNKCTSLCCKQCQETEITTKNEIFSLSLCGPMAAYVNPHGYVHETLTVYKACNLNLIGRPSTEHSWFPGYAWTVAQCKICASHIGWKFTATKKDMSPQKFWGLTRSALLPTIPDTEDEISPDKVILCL

Activity: inactive
SMILES: O=C(CCCOc1ccc(CC(=O)Nc2cc(C3CCC3)[nH]n2)cc1)NCCOCCOCCNc1cccc2c1C(=O)N(C1CCC(=O)NC1=O)C2=O (stereo unspecified)
